Source: PubChem BioAssay
Only some compounds are listed: those with a hit (about 3.1% of all), similar ones and a draw of the others.
CTSL1 counter: Fasciola hepatica cathepsin L1 inhibitors, primary screen, counter-screen for PFM18AAP inhibitor project, biochemical, QFRET, fluorogenic peptide substrate; recombinant F. hepatica cathepsin L1, Z-Leu-Arg-MCA fluorescence; inhibition, % at 5.96 µM; 300,000 compounds, 0.49% hits;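 active = inhibition above the mean of all tested compounds plus 3 SD, set per screening campaign, cut at about 17% in these data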
PP1 counter: PP1-alpha phosphatase inhibitors, primary screen, counter-screen for PP5 inhibitor project, biochemical, fluorescence, OMFP substrate, single point; Serine/threonine-protein phosphatase PP1-alpha catalytic subunit (Homo sapiens), P62136; purified PP1alpha; inhibition, % at 6.7 µM; 320,000 compounds, 0.9% hits; AID 2235, 2010;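 active = inhibition above the mean inhibition of all tested compounds plus 3 SD, computed separately for each screening campaign, cut at about 15% in these data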
Myeloid diff MLP: induction of myeloid progenitor differentiation, primary screen, cell-based, flow cytometry, MLPCN library. 360,000 compounds, 1% hits. ER-HoxA9 myeloid progenitors, lysozyme-GFP differentiation. calls only at 10 µM;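 active = normalized GFP-positive differentiation at or above the plate's own cutoff, the solvent-only control mean plus 3 SD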;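 also: cells exposed to compound for four days before flow analysis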
core dimer inh: inhibitors of HCV core protein dimerization, primary screen, biochemical, TR-FRET, high-throughput. inhibition, % at 5 µM. 300,000 compounds, 0.33% hits. TR-FRET GST/Flag-core106 dimerization, 1536-well;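 active = inhibition above the mean of all tested compounds plus 3 SD, set per screening campaign, cut at about 45% in these data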
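Material: GST/Flag-tagged HCV core106 proteins. Incubation: 4 h, 22.5 °C incubation. Read-out basis: inhibition (%) from 671 over 617 nm ratio. Measured by: TR-FRET, excitation 340 nm, emission 617 and 671 nm.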
PP5 inh: PP5 phosphatase inhibitors, primary screen, biochemical, fluorescence. Serine/threonine-protein phosphatase 5 (Homo sapiens), P53041. purified PP5c, OMFP substrate fluorescence. inhibition, % at 6.7 µM. 320,000 compounds, 0.18% hits. AID 1987, 2009;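 active = inhibition above the campaign's mean inhibition across all tested compounds plus 3 SD, cut at about 9.5% in these data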
Target sequence (P53041 whole entry, looked up): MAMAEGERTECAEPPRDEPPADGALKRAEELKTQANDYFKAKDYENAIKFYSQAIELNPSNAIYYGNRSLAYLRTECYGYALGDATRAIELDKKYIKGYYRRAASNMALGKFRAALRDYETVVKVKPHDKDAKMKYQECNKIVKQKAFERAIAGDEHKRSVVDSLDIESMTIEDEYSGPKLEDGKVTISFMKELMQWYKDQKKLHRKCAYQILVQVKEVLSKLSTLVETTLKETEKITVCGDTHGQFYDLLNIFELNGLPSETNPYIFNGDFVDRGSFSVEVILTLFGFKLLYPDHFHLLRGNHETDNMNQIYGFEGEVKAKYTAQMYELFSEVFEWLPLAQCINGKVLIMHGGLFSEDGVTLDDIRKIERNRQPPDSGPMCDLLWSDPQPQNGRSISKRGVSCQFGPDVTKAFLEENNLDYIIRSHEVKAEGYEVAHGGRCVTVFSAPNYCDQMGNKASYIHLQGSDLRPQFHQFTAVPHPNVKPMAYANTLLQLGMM
NadD inh: inhibitors of S. aureus NadD, primary screen, biochemical, colorimetric, uHTS | AID 602399, 2012 | 360,000 compounds, 0.78% hits | inhibition, % at 20 µM | Nicotinate-nucleotide adenylyltransferase NadD (Staphylococcus aureus N315) | purified NadD enzyme, colorimetric absorbance read-out; in the data active = inhibition above about 26%
Large screens that a line does not name were inactive.

Cc1cc(C)c(C(=O)/C=C/c2ccco2)c(=O)[nH]1	Myeloid diff MLP active
CN(CCO)c1ccc(-c2n[nH]c(=O)c3ccccc23)cc1[N+](=O)[O-]	none (no result: CTSL1 counter, PP1 counter, core dimer inh, PP5 inh)
N#Cc1ccccc1S(=O)(=O)N1CCN(S(=O)(=O)c2ccc(Br)c(C(=O)O)c2)CC1	none
COC1=C(c2ccccc2)C(=O)c2ccccc2C1=O	none
Cc1cc(N/N=C/c2cccc([N+](=O)[O-])c2)nc(-n2nc(C)cc2C)n1	none
Cc1cc(C)c(-c2cc(NC(=O)COC(=O)c3ccc(NC(=O)CC#N)cc3)n(-c3ccccc3)n2)cc1C	NadD inh 53.6
CCOc1ccccc1C(=O)N(Cc1ccccc1)Cc1cc2cc3c(cc2[nH]c1=O)OCCO3	Myeloid diff MLP active
O=C(NCCC1=CCCCC1)Nc1ccc2nsnc2c1	CTSL1 counter 24
O=C(N/N=C/c1cc(Cl)ccc1O)c1ccc(Br)cc1	Myeloid diff MLP inconclusive
CCOc1ccc(/C=C2/Sc3ccc(C(=O)N4CCN(C(=O)c5ccco5)CC4)cc3N(C)C2=O)cc1OC	none (no result: Myeloid diff MLP, NadD inh)
OC(CNc1nc(C(F)(F)F)nc2ccccc12)c1ccccc1 (centres undefined)	none
N=c1c(S(=O)(=O)c2ccc(F)cc2)cc2c(=O)n3ccccc3nc2n1CC1CCCO1 (centres undefined)	none
O=C(Cn1c(=O)oc2cc(S(=O)(=O)N3CCCCCC3)ccc21)NC1CCCCCCC1	CTSL1 counter 17
O=C(CCCN1C(=O)/C(=C/c2cccs2)SC1=S)NNC(=O)c1ccccc1O	NadD inh 28
O=C(c1ccc([N+](=O)[O-])cc1)N(Cc1ccccc1)c1ccccn1	none
CC(=O)Nc1ccccc1OCC(O)CS(=O)(=O)c1ccc(C(F)(F)F)cn1 (centres undefined)	none
CC1CCN(C2=NN3C(=N)/C(=C\c4ccc(OC(=O)c5ccco5)cc4)C(=O)N=C3S2)CC1	NadD inh 37
Cc1cc(=O)oc2cc(NC(=O)c3ccccc3OC(F)F)ccc12	none
CCN1CCN(CCCNC(=O)c2ccc3c(c2)N(Cc2ccccc2)CCS3)CC1	CTSL1 counter 42
N/C(=N\OC(=O)c1ccc(Cl)cc1)c1ccccn1	none
CC(C)(C)c1ccc(OCCC(=O)NNC(=O)c2ccccc2)cc1	none
N#Cc1cccnc1N1CCN(C(C(=O)NC2CCCC2)c2ccc(F)cc2)CC1 (centres undefined)	none (no result: CTSL1 counter, PP1 counter, core dimer inh, PP5 inh, NadD inh)
CCn1c(COc2cccc(C)c2)nnc1SCC(=O)Nc1cccc(C(=O)OC)c1	none
COC(=O)c1ccc2c(c1O)C(=O)c1ccccc1C2=O	CTSL1 counter 26
S=C(Nc1ccc2nsnc2c1)N1CCCCCC1	CTSL1 counter 108
O=C(O)CCNc1nc(C(F)(F)F)nc2ccccc12	Myeloid diff MLP active
Cc1cc(C)c(S(=O)(=O)/N=C2\C=C(Nc3ccc(C(=O)O)cc3)C(=O)c3ccccc32)c(C)c1	CTSL1 counter 25.1, NadD inh 31.0
CC1CN(c2ncnc3c2oc2ccccc23)CC(C)O1 (centres undefined)	none
O=C(CN1C(=O)CC(c2ccccc2)=Nc2ccccc21)NCc1ccccc1	none
O=C(N=Nc1c(O)[nH]c2ccccc12)c1cc(NS(=O)(=O)c2cccs2)cc(NS(=O)(=O)c2cccs2)c1	PP1 counter 16
COc1ccc(C(CNC(=O)c2cccc(NS(=O)(=O)c3ccc(C)c(F)c3)c2)N2CCOCC2)cc1 (centres undefined)	none
Cc1ccccc1-n1c(SCC(=O)c2c(N)n(C)c(=O)n(C)c2=O)nc2sc3c(c2c1=O)CCCC3	Myeloid diff MLP active
COC/C=C/C1=CC2=CC(=O)C(C)(OC(=O)c3cnc4ccccc4n3)C(=O)C2=CN1CC(C)C (centres undefined)	none
Cc1ccc(NC2=C(Cl)C(=O)OC2OC(=O)c2ccco2)cc1C (centres undefined)	CTSL1 counter 54.1
O=C(OCCOc1ccc(Cl)cc1)c1cc(S(=O)(=O)N2CCCCC2)ccc1N1CCOCC1	none (no result: CTSL1 counter, PP1 counter, core dimer inh, PP5 inh)
CC(C)(C)C(=O)/C=C(\N)c1ccccn1	Myeloid diff MLP active
CCCC(=O)NC(c1ccco1)c1cc([N+](=O)[O-])c2cccnc2c1O (centres undefined)	Myeloid diff MLP active
CC1(C(=O)NCCc2c[nH]c3ccccc23)CCN1CC1CCCCC1 (centres undefined)	none (no result: CTSL1 counter, PP1 counter, core dimer inh, PP5 inh)
NC(=S)N/N=C\c1ccc(-c2cccc(Cl)c2Cl)o1	CTSL1 counter 19
CCOC(CNC(=O)c1cccc([N+](=O)[O-])c1)OCC	CTSL1 counter 38
CCC(C)Sc1cccc(-c2nc3ccc(C)cn3c2NCc2ccccc2)c1 (centres undefined)	none
CC(C)C(NC(=O)C12CC3CC(CC(C3)C1)C2)C(=O)N/N=C/C1=C(N2CCOCC2)C(=C\c2ccc([N+](=O)[O-])cc2)/CC1 (centres undefined)	Myeloid diff MLP active, NadD inh 32
Cc1cccc(C)c1OCC(=O)Nc1cccc(S(=O)(=O)N2CCCCCC2)c1	none (no result: CTSL1 counter, PP1 counter, core dimer inh, PP5 inh)
Cc1cc(O)ccc1N/C=C(\C#N)c1nc2ccccc2o1	none
O=C1C=C(c2ccccc2)C[C@H](c2cccs2)[C@H]1n1nnc([N+](=O)[O-])n1	CTSL1 counter 33.3
COc1ccc(OCc2n(CC(=O)OC3CC(C)CCC3C(C)C)c3ccccc3[n+]2C)cc1 (centres undefined)	PP1 counter 16
CN(C1=C(NC(=O)c2ccccc2)C(=O)c2ccccc2C1=O)C1CCS(=O)(=O)C1 (centres undefined)	CTSL1 counter 22, Myeloid diff MLP inconclusive
Cc1cc(C)c(NC(=O)COC(=O)c2ccc([N+](=O)[O-])s2)c(C)c1	none
COc1cccc(-c2cccc(-c3nc(C(=O)NCc4ccc(Oc5ccccc5)cc4)cc4c3[C@H](CCO)N(S(=O)C(C)(C)C)C4)c2)c1 (some centres undefined)	NadD inh 31 (no result: CTSL1 counter, PP1 counter, core dimer inh, PP5 inh)
Cc1cc(C)c2[nH]c(=O)c(CN(Cc3cccs3)C(=S)NCc3ccco3)cc2c1	PP1 counter 16
CSc1nsc(/C=C/Nc2ccc(Cl)cc2)c1C#N	Myeloid diff MLP active
COc1ccc(CN2C=C3C(=O)C(C)(OC(=O)C4CCCC4)C(=O)C=C3C=C2c2ccsc2)cc1 (centres undefined)	none
COC(=O)c1ccc(/C=C2/SC(=S)N(CCCC(=O)Nc3ccc(O)cc3)C2=O)cc1	PP1 counter 16, Myeloid diff MLP inconclusive
CCC1CSC(Nc2ccc(C(=O)/C=C/c3ccc(Br)cc3)cc2)=N1 (centres undefined)	PP1 counter 15
Cc1ccc([C@@H]2CC=C(C(=O)O)[C@H](c3ccc(Cl)cc3)N2S(=O)(=O)c2ccc(C)cc2)cc1	none
COCCN=C1N[C@@H](c2ccc(Br)cc2)C(C(=O)OC)=C(C)N1Cc1ccccc1	Myeloid diff MLP active
COCCn1ccc2c(OCC(=O)Nc3ccccc3OC)cccc2c1=O	none
Cn1c(=O)c2cc(NC(=O)CCc3ccccc3)ccc2n1Cc1cccc(C(F)(F)F)c1	none (no result: CTSL1 counter, PP1 counter, core dimer inh, PP5 inh)
O=C(Nc1ccccc1)Nc1nnc(-c2ccccc2)o1	none
O=C1Cc2ccccc2C(=O)N1CCc1ccccc1	CTSL1 counter 67
COc1cccc(C(=O)N2CCC(n3nccc3NC(=O)CCOc3ccccc3)CC2)c1	none
